Test results from publication PMC5217871 (Journal of Diabetes Investigation, 2016).
“Also recorded” adds a separate entry of the source. Where two headings read alike, the source gives them in different places. Values belong to the compound of their own block, whether it stands above or below them.

What was measured:
[1] = cited from earlier work
[2] = type: in vivo, healthy Japanese men; conditions: for Accumulation ratio (day 15/day 1) AUC0–168h / Accumulation ratio (day 15/day 1) Cmax / Accumulation ratio (day 15/day 1) Ctrough: geometric mean ratio (90% CI)
Outline: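 Blood went into dipotassium-EDTA tubes, was spun 10 min at 1000–1300 g, and plasma was frozen at −20°C. Assay was online-extraction turbulent-flow LC, LLOQ 1.0 ng/mL. Accumulation was the day 15/day 1 geometric mean ratio, computed on the log scale with CIs. For the food comparison, 10 mg single doses were given after a ≥10-h fast or after a 411-kcal Japanese breakfast finished 10 min predose.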

Urine pharmacokinetics = type: in vivo, healthy Japanese men; conditions: male, human, 50 mg
Outline: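 After the 50 mg once-weekly dose on day 15, urine was collected predose (day 1) and at intervals up to 168 h. Tween 20 was added to 0.2% final and samples were stored at −20°C. The assay was LC online extraction, LLOQ 40 ng/mL. Amount excreted was the sum of concentration × volume per interval, fraction excreted was amount/dose, and renal clearance was amount/AUC0–168h.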

plasma DPP‐4 activity [3] = molecular target: T1, plasma DPP‐4 activity (Homo sapiens, UniProt P27487); test: Percent inhibition of plasma DPP-4 activity from baseline; type: in vivo, healthy Japanese men; conditions: for DPP-4 percent inhibition from baseline, LS mean (95% CI) / DPP-4 percent inhibition, difference from placebo, difference in LS means (90% CI): 168 h post-dose
Outline: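 Healthy men received 1–50 mg orally once weekly for 3 weeks. Blood was drawn predose and at set times on days 1 and 15; 4-h and 24-h samples preceded meals. EDTA plasma was incubated with glycyl-prolyl-paranitroanilide, and the absorbance rise at 390 nm was read from 4 to 14 min (LOQ 0.6 mOD/min). Inhibition was taken versus pretreatment and analysed by a log-scale mixed model (treatment, day, interaction; participant random).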

plasma DPP‐4 activity [4] = molecular target: T1, plasma DPP‐4 activity; type: in vivo, healthy Japanese men; conditions: pharmacokinetic/pharmacodynamic Emax model
Outline: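 For each participant, percent inhibition of plasma DPP-4 activity (chromogenic glycyl-prolyl-paranitroanilide substrate, 390 nm) was paired with plasma drug concentration after single oral doses. A population three-parameter Emax model (Emax, EC50, Hill slope) was fitted, and the 80% effective concentration was derived from it.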

[5] = Safety and tolerability assessments; type: in vivo, healthy Japanese men
Outline: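 Part 1 used single doses of 5–100 mg and part 2 used 1–50 mg once weekly for 3 weeks, each with placebo. Adverse events were recorded throughout and rated for intensity, duration, severity, outcome and drug relationship. Vital signs, physical and neurological exams, 12-lead ECGs, laboratory tests and glucometer readings were taken predose, post-dose and post-study. Events were tabulated by dose, with change-from-baseline summaries.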

[6] = concentration range for 50 mg q.w. dosing; ref unpubl. data; cited from earlier work
[7] = no reference given; cited from earlier work
OAT1 = conditions: no reference given; cited from earlier work
OAT3 = conditions: no reference given; cited from earlier work
OCT2 = conditions: no reference given; cited from earlier work
[8] = test system: active glucagon‐like peptide‐1; conditions: healthy males; earlier study; cited from earlier work
[9] = multiple dose 1 mg q.w., day 15
[10] = multiple dose 10 mg q.w., day 15
[11] = multiple dose 25 mg q.w., day 15
[12] = multiple dose 50 mg q.w., day 15
[13] = single 5–100 mg and multiple 1–50 mg q.w. doses
[14] = single 5–100 mg and multiple 1–50 mg q.w. doses, listed as Omarigliptin

T1 sequence (P27487 39-766): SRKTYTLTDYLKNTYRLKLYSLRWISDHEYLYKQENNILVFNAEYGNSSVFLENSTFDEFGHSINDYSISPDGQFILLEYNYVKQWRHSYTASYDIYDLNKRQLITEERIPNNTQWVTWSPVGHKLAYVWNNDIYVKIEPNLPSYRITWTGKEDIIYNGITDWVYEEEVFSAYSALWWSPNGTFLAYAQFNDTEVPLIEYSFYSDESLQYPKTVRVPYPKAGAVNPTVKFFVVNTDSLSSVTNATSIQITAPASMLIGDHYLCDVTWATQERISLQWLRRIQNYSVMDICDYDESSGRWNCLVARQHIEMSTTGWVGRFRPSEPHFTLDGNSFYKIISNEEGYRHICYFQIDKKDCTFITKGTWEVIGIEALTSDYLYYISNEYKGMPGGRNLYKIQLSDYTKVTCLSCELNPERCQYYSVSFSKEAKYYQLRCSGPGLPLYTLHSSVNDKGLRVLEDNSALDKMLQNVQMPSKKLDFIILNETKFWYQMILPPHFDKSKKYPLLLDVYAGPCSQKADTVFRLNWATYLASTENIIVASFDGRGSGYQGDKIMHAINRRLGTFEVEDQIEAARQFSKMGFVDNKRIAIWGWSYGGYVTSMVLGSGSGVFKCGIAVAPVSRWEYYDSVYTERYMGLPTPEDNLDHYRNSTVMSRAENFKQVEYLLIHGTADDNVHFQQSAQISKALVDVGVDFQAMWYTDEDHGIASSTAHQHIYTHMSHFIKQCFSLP

Compound: Cn1c(=O)cc(N2CCC[C@@H](N)C2)n(Cc2ccccc2C#N)c1=O [alogliptin]
renal clearance compared with typical glomerular filtration rates [1]: higher renal clearance than typical glomerular filtration rates

Compound: N[C@@H](CC(=O)N1CCn2c(nnc2C(F)(F)F)C1)Cc1cc(F)c(F)cc1F [sitagliptin]
renal clearance compared with typical glomerular filtration rates [1]: higher renal clearance than typical glomerular filtration rates

Accumulation ratio (day 15/day 1) AUC0–168h ([2]; 1 mg q.w. for 3 weeks): 1.35 (1.27–1.44)
Accumulation ratio (day 15/day 1) Cmax ([2]; 1 mg q.w. for 3 weeks): 1.36 (1.13–1.63)
Accumulation ratio (day 15/day 1) Ctrough ([2]; 1 mg q.w. for 3 weeks): 1.24 (1.06–1.44)
Accumulation ratio (day 15/day 1) AUC0–168h ([2]; 10 mg q.w. for 3 weeks): 1.09 (1.04–1.15)
Accumulation ratio (day 15/day 1) Cmax ([2]; 10 mg q.w. for 3 weeks): 1.18 (1.00–1.38)
Accumulation ratio (day 15/day 1) Ctrough ([2]; 10 mg q.w. for 3 weeks): 0.97 (0.86–1.10)
Accumulation ratio (day 15/day 1) AUC0–168h ([2]; 25 mg q.w. for 3 weeks): 1.05 (1.00–1.11)
Accumulation ratio (day 15/day 1) Cmax ([2]; 25 mg q.w. for 3 weeks): 0.87 (0.75–1.02)
Accumulation ratio (day 15/day 1) Ctrough ([2]; 25 mg q.w. for 3 weeks): 1.11 (0.98–1.26)
Accumulation ratio (day 15/day 1) AUC0–168h ([2]; 50 mg q.w. for 3 weeks): 1.03 (0.97–1.09)
Accumulation ratio (day 15/day 1) Cmax ([2]; 50 mg q.w. for 3 weeks): 1.21 (1.02–1.43)
Accumulation ratio (day 15/day 1) Ctrough ([2]; 50 mg q.w. for 3 weeks): 1.03 (0.90–1.18)
accumulation ratio (day 15/day 1) AUC0–168h, range ([2]; 1–50 mg q.w. for 3 weeks): 1.03–1.35
accumulation ratio (day 15/day 1) Cmax, range ([2]; 1–50 mg q.w. for 3 weeks): 0.87–1.36
accumulation ratio (day 15/day 1) trough plasma concentration, range ([2]; 1–50 mg q.w. for 3 weeks): 0.97–1.24
half-life ([2]; male, human, plasma, po, 10 mg, t½, single dose 10 mg, fed, geometric mean (%CV)): 89.5 h
dose proportionality of AUC0–168h and trough plasma concentration ([2]; multiple dose 1–50 mg q.w.): less than dose‐proportional
dose proportionality of Cmax ([2]; multiple dose 1–50 mg q.w.): dose‐proportional
time at which steady state was reached ([2]; multiple q.w. dosing, all doses tested): after the first dose
AUC0–168h geometric mean ratio (fed/fasted) ([2]; single dose 10 mg, GMR, 90% CI): 0.97 (0.90–1.03)
AUC0–∞ geometric mean ratio (fed/fasted) ([2]; single dose 10 mg, GMR, 90% CI): 1.03 (0.96–1.11)
C168h geometric mean ratio (fed/fasted) ([2]; single dose 10 mg, GMR, 90% CI): 1.13 (0.93–1.37)
Cmax geometric mean ratio (fed/fasted) ([2]; single dose 10 mg, GMR, 90% CI): 0.75 (0.65–0.86)
dose proportionality of AUC0–∞, AUC0–168h and Cmax ([2]; single dose 5–100 mg): approximately dose‐proportional
dose proportionality of C168h ([2]; single dose 5–100 mg): less than dose‐proportional
CL renal (Urine pharmacokinetics; urine and plasma, oral): 50 to 68 mL/min
CL renal (Urine pharmacokinetics; urine, po): 38.3 mL/min
percent inhibition of DPP‐4 activity from baseline at 168 h, range (plasma DPP‐4 activity [3]; 1–50 mg q.w., after 3 weeks dosing): 51.3–90.2%
DPP-4 percent inhibition from baseline, LS mean (95% CI) (plasma DPP‐4 activity [3]; [9]): 51.33 (29.67–66.32) %
DPP-4 percent inhibition, difference from placebo, difference in LS means (90% CI) (plasma DPP‐4 activity [3]; [9]): 42.48 (31.06–54.19) %
DPP-4 percent inhibition from baseline, LS mean (95% CI) (plasma DPP‐4 activity [3]; [10]): 83.26 (77.03–87.80) %
DPP-4 percent inhibition, difference from placebo, difference in LS means (90% CI) (plasma DPP‐4 activity [3]; [10]): 74.41 (65.73–83.59) %
DPP-4 percent inhibition from baseline, LS mean (95% CI) (plasma DPP‐4 activity [3]; [11]): 87.52 (83.55–90.53) %
DPP-4 percent inhibition, difference from placebo, difference in LS means (90% CI) (plasma DPP‐4 activity [3]; [11]): 78.67 (70.36–87.51) %
DPP-4 percent inhibition from baseline, LS mean (95% CI) (plasma DPP‐4 activity [3]; [12]): 90.23 (86.59–92.88) %
DPP-4 percent inhibition, difference from placebo, difference in LS means (90% CI) (plasma DPP‐4 activity [3]; [12]): 81.37 (73.30–90.00) %
DPP-4 percent inhibition from baseline, LS mean (95% CI) (plasma DPP‐4 activity [3]; single dose 5 mg): 79.20 (76.17–81.85) %
DPP-4 percent inhibition, difference from placebo, difference in LS means (90% CI) (plasma DPP‐4 activity [3]; single dose 5 mg): 87.89 (80.96–95.09) %
DPP-4 percent inhibition from baseline, LS mean (95% CI) (plasma DPP‐4 activity [3]; single dose 10 mg (fasted)): 77.39 (74.14–80.24) %
DPP-4 percent inhibition, difference from placebo, difference in LS means (90% CI) (plasma DPP‐4 activity [3]; single dose 10 mg (fasted)): 86.09 (79.05–93.38) %
DPP-4 percent inhibition from baseline, LS mean (95% CI) (plasma DPP‐4 activity [3]; single dose 10 mg (fed)): 73.90 (70.14–77.18) %
DPP-4 percent inhibition, difference from placebo, difference in LS means (90% CI) (plasma DPP‐4 activity [3]; single dose 10 mg (fed)): 82.59 (75.36–90.06) %
DPP-4 percent inhibition from baseline, LS mean (95% CI) (plasma DPP‐4 activity [3]; single dose 25 mg): 85.97 (83.66–87.95) %
DPP-4 percent inhibition, difference from placebo, difference in LS means (90% CI) (plasma DPP‐4 activity [3]; single dose 25 mg): 94.66 (88.11–101.49) %
DPP-4 percent inhibition from baseline, LS mean (95% CI) (plasma DPP‐4 activity [3]; single dose 50 mg): 86.76 (84.59–88.63) %
DPP-4 percent inhibition, difference from placebo, difference in LS means (90% CI) (plasma DPP‐4 activity [3]; single dose 50 mg): 95.45 (88.95–102.25) %
DPP-4 percent inhibition from baseline, LS mean (95% CI) (plasma DPP‐4 activity [3]; single dose 100 mg): 94.01 (93.03–94.85) %
DPP-4 percent inhibition, difference from placebo, difference in LS means (90% CI) (plasma DPP‐4 activity [3]; single dose 100 mg): 102.70 (96.60–109.11) %
inhibition from baseline of DPP‐4 activity maintained for 168 h (plasma DPP‐4 activity [3]; single and multiple q.w. administration at a dose of 25 mg or higher): Greater than 80%
Emax value (plasma DPP‐4 activity [4]): 96.5 % inhibition
estimated 80% effective concentration (plasma DPP‐4 activity [4]): 11.4 nmol
Compound: CS(=O)(=O)n1cc2c(n1)CN([C@H]1CO[C@H](c3cc(F)ccc3F)[C@@H](N)C1)C2 [omarigliptin]
effect of food on pharmacokinetics ([2]; 10 mg single dose with Japanese standard breakfast): did not meaningfully alter the pharmacokinetics
drug‐related clinical adverse events after omarigliptin ([5]; part 1, single dosing): five
drug‐related adverse events ([5]; part 2, multiple dosing): Eight
total clinical adverse events ([5]; part 2, multiple dosing, nine participants): 13
adverse events of hypoglycemia [5, 13]: no adverse events of hypoglycemia
serious clinical or laboratory adverse events [5, 13]: no serious clinical or laboratory adverse events; also recorded: No deaths, serious adverse events or laboratory adverse events were reported
tolerability [5, 13]: well tolerated
adverse events of hypoglycemia [5, 14]: no hypoglycemia being reported
tolerability [5, 14]: generally well tolerated
changes from baseline in laboratory, vital signs, glucose monitoring or ECG parameters ([5]; whole study): no clinically significant, consistent treatment‐related or dose‐related changes from baseline
discontinuation because of an adverse event ([5]; whole study): no participants were discontinued
intensity of adverse events ([5]; whole study, all resolved by the end of the study): mild or moderate intensity
free fraction of omarigliptin in humans [6]: 56–76%
permeability [7]: high permeability
substrate of drug transporter OAT1 (OAT1): not a substrate
substrate of drug transporter OAT3 (OAT3): not a substrate
substrate of drug transporter OCT2 (OCT2): not a substrate
enhancement of post‐meal active glucagon‐like peptide‐1 [8]: approximately twofold

Compound: Cn1c(=O)cc(N2CCC[C@@H](N)C2)n(Cc2cc(F)ccc2C#N)c1=O [trelagliptin]
renal clearance compared with typical glomerular filtration rates [1]: higher renal clearance than typical glomerular filtration rates
